Measurements reported in ChEMBL document CHEMBL1142013, “Tryptamine and homotryptamine-based sulfonamides as potent and selective inhibitors of 15-lipoxygenase” (Bioorg Med Chem Lett, 2005).

How the values were obtained:
[1] = molecular target: T1, Polyunsaturated fatty acid lipoxygenase ALOX15 (Oryctolagus cuniculus, UniProt P12530); test: Inhibitory concentration against rabbit reticulocyte 15-lipoxygenase with substrate arachidonic acid
T1 sequence (P12530 whole entry): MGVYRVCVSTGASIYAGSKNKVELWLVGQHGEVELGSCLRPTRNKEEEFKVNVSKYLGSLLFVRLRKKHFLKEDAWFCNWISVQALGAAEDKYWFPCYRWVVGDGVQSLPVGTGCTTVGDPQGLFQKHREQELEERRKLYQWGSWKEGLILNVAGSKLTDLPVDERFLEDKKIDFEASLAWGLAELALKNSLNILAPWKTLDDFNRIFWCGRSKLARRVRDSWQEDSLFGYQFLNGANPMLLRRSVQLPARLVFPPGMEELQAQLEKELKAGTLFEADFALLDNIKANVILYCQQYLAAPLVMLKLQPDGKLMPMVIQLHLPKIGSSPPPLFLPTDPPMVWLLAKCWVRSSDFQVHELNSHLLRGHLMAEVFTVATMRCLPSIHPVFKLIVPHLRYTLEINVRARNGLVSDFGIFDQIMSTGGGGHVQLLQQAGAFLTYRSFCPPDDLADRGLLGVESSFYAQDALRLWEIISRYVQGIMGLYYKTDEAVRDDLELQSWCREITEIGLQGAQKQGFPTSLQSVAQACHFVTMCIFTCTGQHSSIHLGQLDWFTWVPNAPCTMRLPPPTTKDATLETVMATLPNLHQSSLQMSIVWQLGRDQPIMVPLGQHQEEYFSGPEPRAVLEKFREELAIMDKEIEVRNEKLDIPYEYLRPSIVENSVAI
Outline: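 Purified rabbit reticulocyte 15-LO, isolated from phenylhydrazine-treated rabbits, with arachidonic acid as the substrate. IC50 comes from a colorimetric read-out in which the 15-HPETE product oxidizes Fe²⁺ under mildly acidic conditions. Many values were also verified by the spectrophotometric diene-formation rate (A₂₃₄).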

[2] = molecular target: T1, Polyunsaturated fatty acid lipoxygenase ALOX15; test: Inhibitory concentration against isolated rabbit reticulocyte 15-lipoxygenase measured in the presence of linoleic acid
Outline: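 15-LO was purified from reticulocytes of phenylhydrazine-treated rabbits. Linoleic acid was the substrate. In a colorimetric assay, the 13-HPODE product oxidizes Fe²⁺ under mildly acidic conditions, and IC50 is derived from this. Many values were also checked spectrophotometrically by the rate of diene formation (A₂₃₄).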

[3] = molecular target: T2, Polyunsaturated fatty acid 5-lipoxygenase (Homo sapiens, UniProt P09917); test: Inhibitory concentration against human 5-lipoxygenase
T2 sequence (P09917 whole entry): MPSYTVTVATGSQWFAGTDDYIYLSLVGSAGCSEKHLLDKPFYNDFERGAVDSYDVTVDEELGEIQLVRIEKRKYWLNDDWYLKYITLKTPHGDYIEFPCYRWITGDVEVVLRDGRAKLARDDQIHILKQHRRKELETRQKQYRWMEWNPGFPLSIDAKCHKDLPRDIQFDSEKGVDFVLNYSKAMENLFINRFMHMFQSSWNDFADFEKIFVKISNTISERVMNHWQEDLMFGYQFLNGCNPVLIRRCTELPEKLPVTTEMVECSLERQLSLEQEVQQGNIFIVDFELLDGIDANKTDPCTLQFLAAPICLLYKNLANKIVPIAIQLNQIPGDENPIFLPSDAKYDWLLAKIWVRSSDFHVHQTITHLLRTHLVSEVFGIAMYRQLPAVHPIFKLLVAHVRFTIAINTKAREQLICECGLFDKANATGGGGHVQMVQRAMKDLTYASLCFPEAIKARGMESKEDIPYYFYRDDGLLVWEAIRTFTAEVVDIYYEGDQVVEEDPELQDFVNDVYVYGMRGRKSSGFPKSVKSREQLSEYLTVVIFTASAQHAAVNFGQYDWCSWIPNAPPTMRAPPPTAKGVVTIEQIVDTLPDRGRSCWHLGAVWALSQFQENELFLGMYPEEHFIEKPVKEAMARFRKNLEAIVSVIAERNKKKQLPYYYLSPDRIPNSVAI
Outline: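 Recombinant human 5-LO enzyme. Inhibition was followed by oxidation of arachidonic acid as the substrate. IC50 values were determined.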

[4] = molecular target: T3, Polyunsaturated fatty acid lipoxygenase ALOX12 (Homo sapiens, UniProt P18054); test: Inhibitory concentration against human platelet-derived 12-lipoxygenase
T3 sequence (P18054 whole entry): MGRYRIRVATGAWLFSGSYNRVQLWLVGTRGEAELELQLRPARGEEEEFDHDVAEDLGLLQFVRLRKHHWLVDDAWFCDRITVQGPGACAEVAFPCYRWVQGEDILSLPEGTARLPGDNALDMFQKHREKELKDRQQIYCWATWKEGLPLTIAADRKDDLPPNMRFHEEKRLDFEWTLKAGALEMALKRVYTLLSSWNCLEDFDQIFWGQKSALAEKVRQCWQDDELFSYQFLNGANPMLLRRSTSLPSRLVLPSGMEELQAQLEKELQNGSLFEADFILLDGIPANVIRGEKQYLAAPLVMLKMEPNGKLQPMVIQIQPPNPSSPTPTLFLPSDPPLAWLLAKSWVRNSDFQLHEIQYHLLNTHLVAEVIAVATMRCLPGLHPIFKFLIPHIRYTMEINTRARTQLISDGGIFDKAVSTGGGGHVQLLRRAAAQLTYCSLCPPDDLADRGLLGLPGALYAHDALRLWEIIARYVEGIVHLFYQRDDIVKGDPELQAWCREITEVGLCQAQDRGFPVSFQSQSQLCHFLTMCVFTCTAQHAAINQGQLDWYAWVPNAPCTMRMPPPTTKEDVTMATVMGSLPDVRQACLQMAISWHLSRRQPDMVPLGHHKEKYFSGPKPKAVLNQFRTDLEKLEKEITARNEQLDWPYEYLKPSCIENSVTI

SMILES | IC50 [1] [nM] | IC50 [2] [nM] | IC50 [3] [nM] | IC50 [4] [nM]
CC(C)c1ccc(-c2ccc(S(=O)(=O)NCCc3c[nH]c4ccccc34)cc2)cc1 | 140 | 280 |  | 
Cc1ccccc1-c1ccc(S(=O)(=O)NCCc2c[nH]c3ccccc23)cc1 | 460 | 920 |  | 
O=S(=O)(NCCc1c(-c2cc3ccccc3o2)[nH]c2ccccc12)c1ccc(Br)cc1 | 161 | 30 |  | 
CC(C)Cc1ccc(-c2ccc(S(=O)(=O)NCCc3c[nH]c4ccccc34)cc2)cc1 | 170 | 910 |  | 
Cc1ccc(S(=O)(=O)NCCc2c(-c3cc4ccccc4o3)[nH]c3ccccc23)cc1 | 78 | 10 | > 10000 | > 10000
CCCCCc1ccc(S(=O)(=O)NCCc2c(-c3cnc4ccccc4c3)[nH]c3ccccc23)cc1 | 50 | 13 |  | 
CCCCCc1ccc(S(=O)(=O)NCCc2c(-c3cc4ccccc4o3)[nH]c3ccccc23)cc1 |  |  | > 3000 | > 3000
CCCc1ccc(S(=O)(=O)NCCc2c[nH]c3ccccc23)cc1 | 3200 | 3130 |  | 
CCCCCc1ccc(S(=O)(=O)NCCc2c(-c3ccc(C(F)(F)F)cc3)[nH]c3ccccc23)cc1 | 132 | 11 |  | 
CCCCCc1ccc(S(=O)(=O)NCCc2c[nH]c3ccc(C)cc23)cc1 | 3900 |  |  | 
O=C(NC1CCCCC1)c1ccc(S(=O)(=O)NCCc2c(-c3cc4ccccc4o3)[nH]c3ccccc23)cc1 | 34 | 12 |  | 
CCCCCc1ccc(S(=O)(=O)NCCc2c[nH]c3cc(F)ccc23)cc1 | 2900 |  |  | 
CCc1ccc(S(=O)(=O)NCCc2c[nH]c3ccccc23)cc1 | > 10000 | > 10000 |  | 
CCCCNC(=O)c1ccc(S(=O)(=O)NCCc2c(-c3cc4ccccc4o3)[nH]c3ccccc23)cc1 | 112 | 42 |  | 
COc1ccc(-c2ccc(S(=O)(=O)NCCc3c[nH]c4ccccc34)cc2)cc1 | 1090 | 1500 |  | 
COc1ccc(-c2[nH]c3ccccc3c2CCNS(=O)(=O)c2ccc(C)cc2)cc1 | 780 | 110 |  | 
CCCCc1ccc(-c2ccc(S(=O)(=O)NCCc3c[nH]c4ccccc34)cc2)cc1 | 200 | 530 |  | 
COc1ccc(-c2[nH]c3ccccc3c2CCNS(=O)(=O)c2ccc(-c3ccccc3)cc2)cc1 | 247 | 27 |  | 
CCCCCc1ccc(S(=O)(=O)NCCc2c(-c3ccc(OCC)cc3)[nH]c3ccccc23)cc1 | 39 | 11 |  | 
CCCCCc1ccc(S(=O)(=O)NCCc2c[nH]c3ccc(F)cc23)cc1 | 6300 |  |  | 
Cc1ccc(-c2ccc(S(=O)(=O)NCCc3c[nH]c4ccccc34)cc2)cc1 | 470 |  |  | 
CCCCCc1ccc(S(=O)(=O)NCCc2c[nH]c3cc(C(=O)O)ccc23)cc1 | > 30000 | 24000 |  | 
CCCCCc1ccc(S(=O)(=O)NCCc2c(-c3ccc(Cl)cc3)[nH]c3ccccc23)cc1 | 120 | 32 | > 3000 | > 10000
CCCCCc1ccc(S(=O)(=O)NCCc2c[nH]c3ccccc23)cc1 | 1020 | 420 |  | 
CN(C)CCN(C)C(=O)c1ccc(S(=O)(=O)NCCc2c(-c3cc4ccccc4o3)[nH]c3ccccc23)cc1 | 382 | 76 |  | 
Cc1ccc(S(=O)(=O)NCCc2c[nH]c3ccccc23)cc1 | > 10000 | > 10000 |  | 

SMILES | IC50 [1] [nM] | IC50 [2] [nM] | IC50 [3] [nM] | IC50 [4] [nM]
CCCCCc1ccc(S(=O)(=O)NCCc2c[nH]c3ccc(-c4ccc[nH]4)cc23)cc1 |  | 780 |  | 
CCCCCc1ccc(S(=O)(=O)N(C)CCc2c[nH]c3ccccc23)cc1 |  | > 10000 |  | 
CCCCCc1ccc(S(=O)(=O)NCCc2c(-c3cc4ccccc4o3)n(C)c3ccccc23)cc1 | 1420 | 143 |  | 
CCCCCc1ccc(S(=O)(=O)NC(C)Cc2c[nH]c3ccccc23)cc1 (configuration not stated) |  | 1600 |  | 
CCCCCc1ccc(S(=O)(=O)NCCc2c(-c3ccccc3)[nH]c3ccccc23)cc1 | 140 | 62 | > 3000 | > 10000
CCCCCc1ccc(S(=O)(=O)NCCc2c[nH]c3c(C)cccc23)cc1 | 3300 |  |  | 
CN(C)c1cccc2c(S(=O)(=O)NCCc3c[nH]c4ccccc34)cccc12 |  | 3730 |  | 
CCCCCc1ccc(S(=O)(=O)N2CCC(c3c[nH]c4ccccc34)C2)cc1 (configuration not stated) |  | > 10000 |  | 
CCCCc1ccc(S(=O)(=O)NCCc2c[nH]c3ccccc23)cc1 | 4000 | 3070 |  | 
Cc1cccc(-c2ccc(S(=O)(=O)NCCc3c[nH]c4ccccc34)cc2)c1 | 320 | 450 |  | 
O=C(Nc1ccccc1)c1ccc(S(=O)(=O)NCCc2c(-c3cc4ccccc4o3)[nH]c3ccccc23)cc1 | 51 | 15 |  | 
CC(C)(C)c1ccc(-c2ccc(S(=O)(=O)NCCc3c[nH]c4ccccc34)cc2)cc1 | 230 | 270 |  | 
CCCCCc1ccc(S(=O)(=O)NCCc2c(-c3cc(OC)ccc3OC)[nH]c3ccccc23)cc1 | 132 | 28 |  | 
COc1ccc(NC(=O)c2ccc(S(=O)(=O)NCCc3c(-c4cc5ccccc5o4)[nH]c4ccccc34)cc2)cc1 | 26 | 11 |  | 
CCCCCc1ccc(S(=O)(=O)NCCc2c(-c3cccc(C)c3)[nH]c3ccccc23)cc1 | 58 | 25 |  | 
CCc1ccc(-c2ccc(S(=O)(=O)NCCc3c[nH]c4ccccc34)cc2)cc1 | 470 | 260 |  | 
CCCCCc1ccc(S(=O)(=O)NCCc2c[nH]c3cc(C(=O)OC)ccc23)cc1 | 472 | 236 |  | 
CCCCCc1ccc(S(=O)(=O)NCCc2c(-c3ccc4oc5ccccc5c4c3)[nH]c3ccccc23)cc1 | 71 | 10 |  | 
CCCCCc1ccc(S(=O)(=O)NCCCc2c[nH]c3ccccc23)cc1 |  |  | > 10000 | 1070
CN(CCO)C(=O)c1ccc(S(=O)(=O)NCCc2c(-c3cc4ccccc4o3)[nH]c3ccccc23)cc1 | 4050 | 440 |  | 
O=S(=O)(NCCCc1c(-c2cc3ccccc3o2)[nH]c2ccccc12)c1ccc(-c2ccccc2)cc1 | 17 | 8 |  | 
COc1ccc(-c2[nH]c3ccccc3c2CCNS(=O)(=O)c2ccc(C(=O)O)cc2)cc1 |  | > 10000 |  | 
O=S(=O)(NCCc1c(-c2cc3ccccc3o2)[nH]c2ccccc12)c1ccc(-c2ccncc2)cc1 | 179 | 47 |  | 
O=S(=O)(NCCc1c[nH]c2ccccc12)c1ccc(-c2ccccc2)cc1 | 4200 | 3400 |  | 
CCCCc1ccc(S(=O)(=O)NCCc2c(-c3ccc(OC)cc3)[nH]c3ccccc23)cc1 |  | 110 |  | 
CC1=C(CC/C(C)=C/CC/C(C)=C/Cc2cc(O)ccc2O)C(C)(C)CCC1 [JASPAQUINOL] |  | 300 |  | 
